In PubChem BioAssay one finds activation and outcome data, which are given here for 18 compounds.

The source made the active and inactive calls.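 Rule for the calls: active = duplicate-averaged activation above buffer control mean plus 5 SD of those controls; inactive = the rest.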

The nature of this experiment: nonspecific flux increase, KCNQ1-free cells – parental CHO cells, counter-screen for KCNQ1 potentiator project (AID 493006). The note with it: parental CHO-K1 cells, FluxOR thallium flux, at 10 µM; active compounds read high. The essentials:
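Assay system: Untransfected host CHO-K1 cells with FluxOR thallium dye | Probe or stimulus: Potassium/thallium depolarization pulse | Schedule: Overnight 37 °C plating, 90 min RT dye, 20 min compound | Detection: Kinetic thallium-flux fluorescence | Read-out: Max-minus-min fluorescence over baseline, percent of buffer-to-R-L3 span | Benchmarks: Low control buffer, high control R-L3 activator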
As for `CCOc1ccc2[nH]c(=O)c(CN(CCN3CCCC3)C(=S)Nc3ccccc3OCC)cc2c1`, the activation was 137% (active). The same measure, in the same setting: as for `COC(=O)C1CCCN1C(=O)COc1ccc(Cl)cc1Br` (stereo not drawn), the figure is 152% (active). With `OCCN1CCN(CCCN2c3ccccc3Sc3ccc(Cl)cc32)CC1`, the result was inactive. Regarding `COC(=O)c1c(NS(=O)(=O)Cc2ccccc2)sc2c1CCCC2`, the activation is 196% (active).

`CC(NC(=S)NC(=O)c1ccccc1Br)c1ccccc1` (stereo not drawn): the outcome was inactive. Consider `CC(=O)CSc1ncnc2sc3c(c12)CCC(C)C3` (stereo not drawn), for which the activation was 474% (active). In the case of `O=C(NCC1CCCO1)c1ccc2c(c1)S(=O)(=O)c1ccccc1C2=O` (stereo not drawn), the outcome was inactive. For the compound `O=C(NC(=S)Nc1nc2c(s1)CSc1ccccc1-2)c1ccccc1`, the activation was 170% (active).

As to `Cc1cc(C)cc(C(=O)OCC(=O)NCC(F)(F)F)c1`, the outcome was inactive. Turning to `C=CCn1c(O)c(N=NC(=S)Nc2ccc(OC)c(Cl)c2)c2ccccc21`, the activation is 191% (active).

Turning to `CC1CCN(S(=O)(=O)c2cccc(C(=O)N3CCN(c4ccc(F)cc4)CC3)c2)CC1`, the result was inactive. Same read-out and setting: as for `CC(=O)N(C)c1ccc(NC(=O)Cc2cccc3ccccc23)cc1`, the entry is “inactive”. As for `O=C(NNC(=S)NC(=O)c1ccco1)c1ccc(F)cc1`, the activation was 198% (active). Turning to `COc1cc(C(=O)NC(=S)NC(C)C)cc(OC)c1OC`, the result was inactive. On to `CCOc1ccc2nc(N3C(=O)/C(=C/c4ccccc4)NC3=S)sc2c1`, for which the activation is 442% (active). As to `C=CCCCN(Cc1ccccc1)S(=O)(=O)c1ccccc1Br`, the result was inactive. Turning to `C/C(=N\NC(=O)c1cc2ccccc2cc1O)c1ccccn1`, the activation was 157% (active).

Consider `O=C(c1ccccc1)N1CCCC(c2ccc(Cl)cc2)=N1`, for which the outcome was inactive.
